Measured values from ChEMBL document CHEMBL4622996, “Discovery of Vixotrigine: A Novel Use-Dependent Sodium Channel Blocker for the Treatment of Trigeminal Neuralgia” (ACS Med Chem Lett, 2020).

Tests used:
[1] = Total blood clearance in monkey blood at 0.5 mg/kg, iv; type: ADME, organism-based, Macaca mulatta; conditions: rhesus monkey
[2] = Half life in monkey at 0.5 mg/kg, iv; type: ADME, organism-based, Macaca mulatta; conditions: rhesus monkey, in vivo
[3] = Oral bioavailability in dog at 3 mg/kg; type: ADME, organism-based, Canis lupus familiaris; conditions: in vivo
[4] = Free plasma concentration in complete Freund's adjuvant-induced rat model at 1 mg/kg, po measured after 1 hr; type: ADME, organism-based; conditions: in vivo
Rattus norvegicus = assay: Antiinflammatory activity in complete Freund's adjuvant-induced rat model assessed as inhibition of CFA-induced hypersensitivity to pain administered orally at a single dose; type: functional; conditions: po
[5] = Free plasma concentration in rat model of chronic constriction injury-induced neuropathic pain at 0.5 mg/kg, po BID administered 22 days post surgery and measured on day 8 at 0.5 hrs post-dose; type: ADME, organism-based; conditions: in vivo
Outline: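 Chronic constriction injury neuropathic pain model in rat; oral dosing at 0.5 or 5 mg/kg BID starting day 22; mechanical allodynia read after 6 and 8 days of dosing; gabapentin 30 mg/kg po BID as positive control. Free plasma levels sampled on day 8, 0.5 h postdose.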

[6] = Total blood clearance in rat blood at 0.5 mg/kg, iv; type: ADME, organism-based
[7] = Total blood clearance in dog blood at 0.5 mg/kg, iv; type: ADME, organism-based, Canis lupus familiaris
[8] = Half life in rat at 0.5 mg/kg, iv; type: ADME, organism-based; conditions: in vivo
[9] = Toxicity in rat assessed as sedation by measuring spontaneous locomotor activity at 60 mg/kg, po; type: organism-based; conditions: in vivo
Outline: (§1)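 Male rats, spontaneous locomotor activity test; oral doses 60, 100 or 300 mg/kg given 30 min before the session; plasma sampled 60 min postdose at 60 mg/kg.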

[10] = Plasma concentration in rat after measuring the spontaneous locomotor activity at 60 mg/kg, po measured after 60 mins post dose; type: ADME, organism-based; outline: as §1
[11] = Cmax in dog at 3 mg/kg, po; type: ADME, organism-based, Canis lupus familiaris; parameters: dose 3 mg/kg, route oral; conditions: in vivo
[12] = target: Voltage-gated inwardly rectifying potassium channel KCNH2 (Homo sapiens, UniProt Q12809); assay: Inhibition of human ERG
[13] = target: Sodium channel protein type 3 subunit alpha (Homo sapiens, UniProt Q9NY46); assay: Inhibition of Nav1.3 (unknown origin) expressed in HEK293 cells assessed as inhibition of sodium current incubated for 3 to 3.5 mins by electrophysiology assay; type: cell-based
Outline: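 HEK293 cells stably expressing NaV1.3, grown in DMEM-F12 with 10% FBS at 37 °C, dissociated at 50–70% confluency; IonWorksHT planar patch clamp at 21–23 °C, amphotericin perforated access; intracellular K-gluconate 100, KCl 40, MgCl2 3.2, EGTA 3, HEPES 5 mM, pH 7.3.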

Cytochrome P450 2A6 = target: T1, Cytochrome P450 2A6 (Homo sapiens, UniProt P11509); assay: Inhibition of CYP2A6 (unknown origin); type: ADME
T1 sequence (P11509 whole entry): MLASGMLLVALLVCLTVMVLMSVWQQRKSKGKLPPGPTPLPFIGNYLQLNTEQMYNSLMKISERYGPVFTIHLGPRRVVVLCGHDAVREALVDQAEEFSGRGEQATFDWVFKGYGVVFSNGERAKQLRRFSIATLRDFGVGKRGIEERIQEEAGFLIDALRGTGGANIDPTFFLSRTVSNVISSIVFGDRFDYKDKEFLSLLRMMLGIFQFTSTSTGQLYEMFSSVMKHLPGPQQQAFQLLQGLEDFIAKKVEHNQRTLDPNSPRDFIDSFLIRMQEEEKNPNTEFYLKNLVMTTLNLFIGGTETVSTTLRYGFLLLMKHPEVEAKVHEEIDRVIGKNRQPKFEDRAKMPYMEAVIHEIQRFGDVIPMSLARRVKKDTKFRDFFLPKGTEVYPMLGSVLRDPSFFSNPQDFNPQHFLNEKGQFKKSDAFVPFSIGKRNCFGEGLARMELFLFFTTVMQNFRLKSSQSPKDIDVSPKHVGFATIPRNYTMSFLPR

Cytochrome P450 2C9 = Cytochrome P450 2C9 (Homo sapiens, UniProt P11712); assay: Inhibition of CYP2C9 (unknown origin); type: ADME
Cytochrome P450 2D6 = Cytochrome P450 2D6 (Homo sapiens, UniProt P10635); assay: Inhibition of CYP2D6 (unknown origin); type: ADME
[14] = target: T2, Solute carrier organic anion transporter family member 1B1 (Homo sapiens, UniProt Q9Y6L6); assay: Inhibition of OATP1B1 (unknown origin) upto 100 uM
T2 sequence (Q9Y6L6 whole entry): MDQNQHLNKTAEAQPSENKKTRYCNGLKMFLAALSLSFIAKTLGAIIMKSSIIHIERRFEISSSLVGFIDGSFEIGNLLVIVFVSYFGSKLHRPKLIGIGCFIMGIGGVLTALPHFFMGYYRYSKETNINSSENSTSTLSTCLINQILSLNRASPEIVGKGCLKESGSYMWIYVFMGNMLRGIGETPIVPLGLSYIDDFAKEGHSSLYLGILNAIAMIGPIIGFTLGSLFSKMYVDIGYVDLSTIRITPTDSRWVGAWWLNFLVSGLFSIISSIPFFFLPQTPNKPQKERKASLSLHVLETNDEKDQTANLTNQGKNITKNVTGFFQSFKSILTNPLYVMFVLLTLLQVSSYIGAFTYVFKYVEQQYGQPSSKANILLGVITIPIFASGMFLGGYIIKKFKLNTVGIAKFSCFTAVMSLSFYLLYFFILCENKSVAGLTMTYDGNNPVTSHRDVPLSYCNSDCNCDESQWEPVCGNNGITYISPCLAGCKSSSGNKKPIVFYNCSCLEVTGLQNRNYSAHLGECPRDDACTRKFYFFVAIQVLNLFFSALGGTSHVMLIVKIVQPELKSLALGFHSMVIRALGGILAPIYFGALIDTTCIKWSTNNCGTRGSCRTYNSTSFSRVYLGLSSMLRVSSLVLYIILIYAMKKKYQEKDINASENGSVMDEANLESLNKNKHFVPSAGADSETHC

[15] = target: T3, Amine oxidase [flavin-containing] B (Homo sapiens, UniProt P27338); assay: Inhibition of MAO-B (unknown origin)
T3 sequence (P27338 whole entry): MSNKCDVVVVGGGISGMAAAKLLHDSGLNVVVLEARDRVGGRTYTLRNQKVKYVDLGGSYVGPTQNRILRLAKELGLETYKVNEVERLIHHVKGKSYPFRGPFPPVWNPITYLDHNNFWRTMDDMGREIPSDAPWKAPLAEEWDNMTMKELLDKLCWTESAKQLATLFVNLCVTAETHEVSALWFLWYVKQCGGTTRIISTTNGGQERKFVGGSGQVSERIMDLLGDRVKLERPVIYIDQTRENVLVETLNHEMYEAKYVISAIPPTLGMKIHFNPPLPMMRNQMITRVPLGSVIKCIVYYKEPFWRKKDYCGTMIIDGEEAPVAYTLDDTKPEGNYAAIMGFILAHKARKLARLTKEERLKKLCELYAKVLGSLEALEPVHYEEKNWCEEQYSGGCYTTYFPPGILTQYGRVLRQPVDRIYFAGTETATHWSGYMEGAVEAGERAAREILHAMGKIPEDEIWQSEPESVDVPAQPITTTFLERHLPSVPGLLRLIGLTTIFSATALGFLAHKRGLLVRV
Outline: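 MAO-B inhibition measured in human liver microsomes, reported as pIC50.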

Chain of Sodium channel protein type 3 subunit alpha (Q9NY46 whole entry): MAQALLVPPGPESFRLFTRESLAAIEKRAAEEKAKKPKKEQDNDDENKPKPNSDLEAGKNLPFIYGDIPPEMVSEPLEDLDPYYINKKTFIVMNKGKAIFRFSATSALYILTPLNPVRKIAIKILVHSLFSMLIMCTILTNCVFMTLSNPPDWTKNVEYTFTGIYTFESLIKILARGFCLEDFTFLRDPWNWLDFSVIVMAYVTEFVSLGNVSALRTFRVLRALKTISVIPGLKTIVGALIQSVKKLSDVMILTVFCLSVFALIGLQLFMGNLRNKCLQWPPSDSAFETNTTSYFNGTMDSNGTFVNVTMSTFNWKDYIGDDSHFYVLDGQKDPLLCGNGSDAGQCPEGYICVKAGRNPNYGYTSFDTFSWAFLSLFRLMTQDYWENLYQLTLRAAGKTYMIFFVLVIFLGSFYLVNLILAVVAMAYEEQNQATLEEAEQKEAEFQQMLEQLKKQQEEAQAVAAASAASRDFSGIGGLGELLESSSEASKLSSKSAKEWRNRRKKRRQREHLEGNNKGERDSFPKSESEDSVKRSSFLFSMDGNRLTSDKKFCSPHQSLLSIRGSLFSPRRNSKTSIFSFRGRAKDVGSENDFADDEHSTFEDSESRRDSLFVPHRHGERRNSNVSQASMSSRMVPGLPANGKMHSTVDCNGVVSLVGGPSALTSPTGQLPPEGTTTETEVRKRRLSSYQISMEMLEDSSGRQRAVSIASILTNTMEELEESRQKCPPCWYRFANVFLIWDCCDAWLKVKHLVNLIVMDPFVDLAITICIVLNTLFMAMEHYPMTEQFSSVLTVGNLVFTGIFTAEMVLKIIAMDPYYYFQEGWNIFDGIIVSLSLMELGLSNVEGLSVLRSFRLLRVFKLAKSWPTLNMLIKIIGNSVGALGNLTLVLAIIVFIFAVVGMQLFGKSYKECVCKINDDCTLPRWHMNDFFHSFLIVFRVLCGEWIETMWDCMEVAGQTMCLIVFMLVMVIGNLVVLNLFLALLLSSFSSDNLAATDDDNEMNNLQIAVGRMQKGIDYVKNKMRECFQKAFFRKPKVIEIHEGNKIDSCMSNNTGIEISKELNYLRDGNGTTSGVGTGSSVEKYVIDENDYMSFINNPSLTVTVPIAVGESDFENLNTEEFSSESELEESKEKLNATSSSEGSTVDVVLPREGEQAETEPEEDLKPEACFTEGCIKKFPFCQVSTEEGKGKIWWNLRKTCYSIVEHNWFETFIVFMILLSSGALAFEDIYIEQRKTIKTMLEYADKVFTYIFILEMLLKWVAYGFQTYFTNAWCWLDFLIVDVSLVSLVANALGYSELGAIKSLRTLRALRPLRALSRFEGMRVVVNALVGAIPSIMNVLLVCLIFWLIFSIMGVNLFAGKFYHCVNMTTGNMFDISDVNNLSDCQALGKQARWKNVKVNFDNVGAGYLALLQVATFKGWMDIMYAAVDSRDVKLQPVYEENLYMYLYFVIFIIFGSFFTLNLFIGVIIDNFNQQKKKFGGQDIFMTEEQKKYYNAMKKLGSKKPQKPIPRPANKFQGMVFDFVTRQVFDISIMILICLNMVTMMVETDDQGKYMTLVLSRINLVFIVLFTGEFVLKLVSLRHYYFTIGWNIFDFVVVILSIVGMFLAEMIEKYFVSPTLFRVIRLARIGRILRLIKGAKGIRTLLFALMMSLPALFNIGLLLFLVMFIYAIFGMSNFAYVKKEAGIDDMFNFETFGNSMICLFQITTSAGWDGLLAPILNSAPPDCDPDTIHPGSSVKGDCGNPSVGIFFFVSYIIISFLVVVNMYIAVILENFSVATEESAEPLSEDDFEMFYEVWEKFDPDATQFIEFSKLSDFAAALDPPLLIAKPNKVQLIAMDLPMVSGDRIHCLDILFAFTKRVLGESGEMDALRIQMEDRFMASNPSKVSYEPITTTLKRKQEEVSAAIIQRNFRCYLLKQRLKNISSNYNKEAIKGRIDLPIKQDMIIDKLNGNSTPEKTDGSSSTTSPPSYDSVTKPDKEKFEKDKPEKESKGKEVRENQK
Chain of Voltage-gated inwardly rectifying potassium channel KCNH2 (Q12809 whole entry): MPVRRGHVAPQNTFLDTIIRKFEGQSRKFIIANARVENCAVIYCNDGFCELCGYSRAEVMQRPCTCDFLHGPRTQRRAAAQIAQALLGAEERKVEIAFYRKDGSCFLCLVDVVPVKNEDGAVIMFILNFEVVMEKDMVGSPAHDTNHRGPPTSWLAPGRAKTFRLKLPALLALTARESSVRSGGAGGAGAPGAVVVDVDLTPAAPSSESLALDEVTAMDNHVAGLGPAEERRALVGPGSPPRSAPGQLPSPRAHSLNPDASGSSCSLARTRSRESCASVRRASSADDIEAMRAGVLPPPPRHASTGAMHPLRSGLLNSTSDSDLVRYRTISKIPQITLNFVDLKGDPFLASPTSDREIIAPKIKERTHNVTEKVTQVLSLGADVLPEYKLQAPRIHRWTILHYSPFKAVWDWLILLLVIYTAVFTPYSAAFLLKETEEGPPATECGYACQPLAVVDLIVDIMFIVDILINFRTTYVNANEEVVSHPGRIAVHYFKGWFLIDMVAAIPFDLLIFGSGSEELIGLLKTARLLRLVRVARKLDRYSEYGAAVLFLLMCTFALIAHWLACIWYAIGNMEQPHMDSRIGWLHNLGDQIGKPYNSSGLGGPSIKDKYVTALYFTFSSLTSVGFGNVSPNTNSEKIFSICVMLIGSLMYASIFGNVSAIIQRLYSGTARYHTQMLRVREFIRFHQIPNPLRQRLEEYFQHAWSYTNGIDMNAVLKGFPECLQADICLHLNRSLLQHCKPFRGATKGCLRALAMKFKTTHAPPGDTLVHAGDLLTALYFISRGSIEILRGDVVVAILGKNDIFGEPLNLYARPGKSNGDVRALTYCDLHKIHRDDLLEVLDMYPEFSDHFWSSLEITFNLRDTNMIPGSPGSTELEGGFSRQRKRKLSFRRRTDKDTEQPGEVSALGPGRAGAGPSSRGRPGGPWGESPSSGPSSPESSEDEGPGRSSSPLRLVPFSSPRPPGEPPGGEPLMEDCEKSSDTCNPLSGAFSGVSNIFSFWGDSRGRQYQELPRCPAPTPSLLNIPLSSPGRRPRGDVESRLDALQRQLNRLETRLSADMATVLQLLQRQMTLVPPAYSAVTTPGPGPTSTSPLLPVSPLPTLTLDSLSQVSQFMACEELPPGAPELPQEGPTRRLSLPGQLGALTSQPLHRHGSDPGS
Chain of Cytochrome P450 2C9 (P11712 whole entry): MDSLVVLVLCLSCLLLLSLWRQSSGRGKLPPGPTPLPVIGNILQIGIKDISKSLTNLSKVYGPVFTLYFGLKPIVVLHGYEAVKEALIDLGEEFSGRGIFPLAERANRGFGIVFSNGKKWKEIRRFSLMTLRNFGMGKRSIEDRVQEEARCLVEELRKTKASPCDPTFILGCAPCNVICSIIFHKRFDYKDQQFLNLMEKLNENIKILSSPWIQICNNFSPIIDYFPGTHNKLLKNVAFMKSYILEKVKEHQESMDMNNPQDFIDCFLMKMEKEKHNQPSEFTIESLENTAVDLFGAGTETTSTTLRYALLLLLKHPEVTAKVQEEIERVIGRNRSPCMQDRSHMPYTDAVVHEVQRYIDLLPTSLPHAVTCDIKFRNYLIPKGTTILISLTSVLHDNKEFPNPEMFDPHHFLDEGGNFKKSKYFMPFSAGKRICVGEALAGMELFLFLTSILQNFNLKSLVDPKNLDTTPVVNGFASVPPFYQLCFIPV
Chain of Cytochrome P450 2D6 (P10635 whole entry): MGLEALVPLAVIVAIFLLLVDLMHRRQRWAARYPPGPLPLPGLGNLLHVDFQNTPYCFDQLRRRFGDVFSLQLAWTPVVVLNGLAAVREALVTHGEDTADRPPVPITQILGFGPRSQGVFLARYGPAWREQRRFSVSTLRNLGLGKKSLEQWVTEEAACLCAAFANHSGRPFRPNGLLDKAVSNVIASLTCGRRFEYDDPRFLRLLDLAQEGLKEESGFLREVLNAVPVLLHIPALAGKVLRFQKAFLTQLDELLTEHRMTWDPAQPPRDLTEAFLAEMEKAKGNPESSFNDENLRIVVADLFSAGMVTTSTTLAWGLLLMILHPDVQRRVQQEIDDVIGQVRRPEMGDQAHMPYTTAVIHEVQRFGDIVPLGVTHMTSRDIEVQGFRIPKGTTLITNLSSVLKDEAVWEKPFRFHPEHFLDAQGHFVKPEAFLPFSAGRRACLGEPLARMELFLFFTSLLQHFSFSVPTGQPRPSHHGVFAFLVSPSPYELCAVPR

Cl.NC(=O)[C@@H]1CC[C@H](c2ccc(OCc3ccccc3F)cc2)N1 [RAXATRIGINE HYDROCHLORIDE]
clearance [1]: 5 mL/min/kg
half-life [2]: 5 h
bioavailability [3]: 57%
Cp(f) [4]: 7.8 ng/mL
ED50 (Rattus norvegicus): 0.91 mg/kg
Cp(f) [5]: 1.9 ng/mL
clearance [6]: 39 mL/min/kg
clearance [7]: 12 mL/min/kg
half-life [8]: 0.8 h
Activity [9]: Non-Toxic
concentration at 1 h [10]: 13100 ng/mL
Cmax [11]: 705 ng/mL
IC50 [12]: 12.6 µM
IC50 [13]: 63.1 µM
IC50 (Cytochrome P450 2A6): > 100 µM
IC50 (Cytochrome P450 2C9): > 100 µM
IC50 (Cytochrome P450 2D6): > 100 µM
inhibition (INH) [14]: Not Active
IC50 [15]: 0.00398 µM
